Measured values reported in ChEMBL document CHEMBL3352418 (Bioorg Med Chem, 2014).

Assays:
[1] = Cmax in guinea pig at 10.9 mg/kg, po; format: ADME, organism-based, Cavia porcellus; design: dose 10.9 mg/kg, route oral; conditions: in vivo
Procedure, shortened: (§1)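 Single oral dose of 10.9 mg/kg to male animals, n = 3.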

[2] = Tmax in guinea pig at 10.9 mg/kg, po; format: ADME, organism-based, Cavia porcellus; design: dose 10.9 mg/kg, route oral; conditions: in vivo; procedure, shortened: as §1
[3] = AUC in guinea pig at 10.9 mg/kg, po; format: ADME, organism-based, Cavia porcellus; design: dose 10.9 mg/kg, route oral; conditions: plasma; procedure, shortened: as §1
[4] = Cmax in dog at 1.09 mg/kg, iv and 10.9 mg/kg, po; format: ADME, organism-based, Canis lupus familiaris; conditions: in vivo
Procedure, shortened: (§2)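 Male animals (n = 3) dosed at 1.09 mg/kg iv and 10.9 mg/kg p.o.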

[5] = Tmax in dog at 1.09 mg/kg, iv and 10.9 mg/kg, po; format: ADME, organism-based, Canis lupus familiaris; conditions: in vivo; procedure, shortened: as §2
[6] = AUC in dog at 1.09 mg/kg, iv and 10.9 mg/kg, po; format: ADME, organism-based, Canis lupus familiaris; conditions: plasma; procedure, shortened: as §2
[7] = Volume of distribution at steady state in dog at 1.09 mg/kg, iv and 10.9 mg/kg, po; format: ADME, organism-based, Canis lupus familiaris; conditions: in vivo, read-out: Vdss; procedure, shortened: as §2
[8] = Total body clearance in dog at 1.09 mg/kg, iv and 10.9 mg/kg, po; format: ADME, organism-based, Canis lupus familiaris; conditions: in vivo; procedure, shortened: as §2
[9] = Oral bioavailability in dog at 10.9 mg/kg; format: ADME, organism-based, Canis lupus familiaris; conditions: in vivo; procedure, shortened: as §2
[10] = Cmax in monkey at 20 mg/kg, po; format: ADME, organism-based, Macaca mulatta; design: dose 20 mg/kg, route oral; conditions: rhesus monkey, in vivo
Procedure, shortened: (§3)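 Oral dose of 20 mg/kg given to both sexes: males (n = 2) and females (n = 2).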

[11] = Tmax in monkey at 20 mg/kg, po; format: ADME, organism-based, Macaca mulatta; design: dose 20 mg/kg, route oral; conditions: rhesus monkey, in vivo; procedure, shortened: as §3
[12] = AUC in monkey at 20 mg/kg, po; format: ADME, organism-based, Macaca mulatta; design: dose 20 mg/kg, route oral; conditions: rhesus monkey, plasma; procedure, shortened: as §3

SMILES: COc1cccc(CNC(=O)c2nc3scc(COCc4ccc(C(=O)[O-])cc4)c3c(=O)[n-]2)c1.[Na+].[Na+]
- Cmax [1]: 1440 ng/mL
- Tmax [2]: 0.67 h
- AUC [3]: 8360 ng·h/mL
- Cmax [4]: 2440 ng/mL
- Tmax [5]: 2 h
- AUC [6]: 27100 ng·h/mL
- Vd [7]: 0.395 L/kg
- clearance [8]: 1.85 mL/min/kg
- bioavailability [9]: 29%
- Cmax [10]: 6610 ng/mL
- Tmax [11]: 3 h
- AUC [12]: 82400 ng·h/mL
